Experimental data: ChEMBL document CHEMBL1287773, “4-aryl piperazine and piperidine amides as novel mGluR5 positive allosteric modulators” (Bioorg Med Chem Lett, 2010)

Tests used:
[1] = molecular target: Metabotropic glutamate receptor 5 (Homo sapiens, UniProt P41594); assay: Positive allosteric modulation of human mGluR5 expressed in HEK293 cells assessed as Ca2+ influx by FLIPR assay; format: functional, cell-based
In short: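 HEK293 cells stably expressing human mGluR5 d isoform, plated the day before at 25,000 cells/well in DMEM with 10% dialyzed FBS. Loaded 1 h at 37 °C with 4.3 uM Fluo-4 AM in HBSS/20 mM HEPES/1 mM probenecid, pH 7.4, then washed. Eleven-concentration series added, agonist read 1 min; after 15 min, EC20 L-glutamate (final 200-300 nM) added, Ca2+ read 1 min.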

[2] = Intrinsic clearance in human liver microsome assessed as per mg of protein; format: ADME; settings: liver microsomes
[3] = Ratio of drug level in brain to plasma in rat; format: ADME, organism-based; settings: brain and plasma, read-out: BPR
[4] = molecular target: Metabotropic glutamate receptor 5 (Rattus norvegicus) (UniProt P31424); assay: Displacement of [3H]-MPEP from rat mGluR5
Sequence of Metabotropic glutamate receptor 5 (Rattus norvegicus) (P31424 whole entry, looked up): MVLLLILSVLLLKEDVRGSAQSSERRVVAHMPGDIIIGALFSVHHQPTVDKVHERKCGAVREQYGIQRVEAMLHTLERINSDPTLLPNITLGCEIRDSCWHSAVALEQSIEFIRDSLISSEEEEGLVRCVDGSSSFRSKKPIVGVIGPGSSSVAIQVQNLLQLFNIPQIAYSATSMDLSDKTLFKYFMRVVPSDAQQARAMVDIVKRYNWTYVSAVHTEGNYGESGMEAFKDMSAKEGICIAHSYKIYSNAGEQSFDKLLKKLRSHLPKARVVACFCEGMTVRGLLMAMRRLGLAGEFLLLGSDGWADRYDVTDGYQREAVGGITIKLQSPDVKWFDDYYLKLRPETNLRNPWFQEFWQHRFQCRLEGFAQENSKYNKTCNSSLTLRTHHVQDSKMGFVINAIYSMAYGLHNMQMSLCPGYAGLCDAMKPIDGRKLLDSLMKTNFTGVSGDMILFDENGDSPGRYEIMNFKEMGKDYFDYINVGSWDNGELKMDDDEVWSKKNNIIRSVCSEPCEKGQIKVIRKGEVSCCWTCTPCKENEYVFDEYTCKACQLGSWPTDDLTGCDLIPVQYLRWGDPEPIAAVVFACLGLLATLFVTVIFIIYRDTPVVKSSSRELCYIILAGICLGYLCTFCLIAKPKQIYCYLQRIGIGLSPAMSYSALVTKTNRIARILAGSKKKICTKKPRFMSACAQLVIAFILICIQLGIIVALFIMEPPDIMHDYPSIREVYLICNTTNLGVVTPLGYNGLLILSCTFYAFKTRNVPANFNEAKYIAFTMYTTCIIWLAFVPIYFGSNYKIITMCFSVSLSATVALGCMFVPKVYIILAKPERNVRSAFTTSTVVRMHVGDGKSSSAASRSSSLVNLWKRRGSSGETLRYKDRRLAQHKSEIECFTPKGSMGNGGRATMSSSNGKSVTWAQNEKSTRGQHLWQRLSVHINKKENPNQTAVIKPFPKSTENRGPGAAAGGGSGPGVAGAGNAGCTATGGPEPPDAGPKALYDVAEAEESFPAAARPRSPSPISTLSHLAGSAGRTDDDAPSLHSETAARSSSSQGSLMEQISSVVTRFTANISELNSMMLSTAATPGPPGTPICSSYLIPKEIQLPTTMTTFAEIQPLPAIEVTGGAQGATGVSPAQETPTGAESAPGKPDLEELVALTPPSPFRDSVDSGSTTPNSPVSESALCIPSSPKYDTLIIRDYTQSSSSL

[5] = Oral bioavailability in dog; format: ADME, organism-based, Canis lupus familiaris; settings: in vivo
[6] = Volume of distribution in dog; format: ADME, organism-based, Canis lupus familiaris; settings: in vivo
[7] = Volume of distribution in rat; format: ADME, organism-based; settings: in vivo
[8] = Oral bioavailability in rat; format: ADME, organism-based; settings: in vivo
[9] = Clearance in rat plasma; format: ADME, organism-based
[10] = Half life in rat; format: ADME, organism-based; settings: in vivo
[11] = Half life in dog; format: ADME, organism-based, Canis lupus familiaris; settings: in vivo
[12] = Clearance in dog plasma; format: ADME, organism-based, Canis lupus familiaris

Sequence of Metabotropic glutamate receptor 5 (P41594 whole entry, canonical isoform): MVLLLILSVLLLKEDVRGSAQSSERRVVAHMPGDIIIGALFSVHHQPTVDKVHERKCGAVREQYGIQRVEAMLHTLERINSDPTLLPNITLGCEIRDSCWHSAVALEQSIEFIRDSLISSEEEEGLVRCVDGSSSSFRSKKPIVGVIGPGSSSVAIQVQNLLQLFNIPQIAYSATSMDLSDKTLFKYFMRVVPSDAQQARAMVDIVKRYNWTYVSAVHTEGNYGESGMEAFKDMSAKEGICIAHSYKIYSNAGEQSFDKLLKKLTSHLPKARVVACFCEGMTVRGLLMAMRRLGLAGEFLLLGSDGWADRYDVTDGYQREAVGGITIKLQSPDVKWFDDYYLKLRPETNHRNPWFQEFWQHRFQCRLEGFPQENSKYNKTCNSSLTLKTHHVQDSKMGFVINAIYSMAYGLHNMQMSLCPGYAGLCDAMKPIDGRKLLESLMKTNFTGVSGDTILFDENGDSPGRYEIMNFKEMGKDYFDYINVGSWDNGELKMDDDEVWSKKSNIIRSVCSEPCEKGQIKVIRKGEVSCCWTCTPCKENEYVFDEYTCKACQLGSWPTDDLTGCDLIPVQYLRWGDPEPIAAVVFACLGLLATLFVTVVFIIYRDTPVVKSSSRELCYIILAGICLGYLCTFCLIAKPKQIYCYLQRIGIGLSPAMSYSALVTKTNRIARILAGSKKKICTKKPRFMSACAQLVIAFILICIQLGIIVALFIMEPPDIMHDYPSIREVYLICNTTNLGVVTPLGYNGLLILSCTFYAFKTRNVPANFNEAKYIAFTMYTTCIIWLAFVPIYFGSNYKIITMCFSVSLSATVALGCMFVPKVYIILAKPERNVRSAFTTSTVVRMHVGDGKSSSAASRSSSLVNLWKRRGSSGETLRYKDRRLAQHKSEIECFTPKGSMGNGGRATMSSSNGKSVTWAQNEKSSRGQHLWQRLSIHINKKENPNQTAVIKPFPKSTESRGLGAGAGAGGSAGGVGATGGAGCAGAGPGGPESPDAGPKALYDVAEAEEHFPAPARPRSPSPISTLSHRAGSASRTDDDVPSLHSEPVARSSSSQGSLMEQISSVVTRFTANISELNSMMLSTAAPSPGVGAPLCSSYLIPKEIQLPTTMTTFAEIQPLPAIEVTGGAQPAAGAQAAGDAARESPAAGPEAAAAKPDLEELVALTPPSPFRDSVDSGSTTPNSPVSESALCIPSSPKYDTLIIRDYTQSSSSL

| SMILES | EC50 [1] | microsomal CLint [2] | also measured |
| --- | --- | --- | --- |
| O=C(COCc1ccncc1)N1CCN(c2ccc(Cl)cc2)CC1 | 1.3 µM | 17 µL/min/mg | – |
| O=C(COCc1ccncc1)N1CCN(c2ccc(Cl)cc2F)CC1 | 0.6 µM | 38 µL/min/mg | – |
| Cc1cc(Cl)ccc1N1CCN(C(=O)COCc2ccncc2)CC1 | 0.24 µM | 68 µL/min/mg | – |
| O=C(COCc1ccncc1)N1CCN(c2ccc(F)cc2F)CC1 | 4.6 µM | 22 µL/min/mg | – |
| O=C(COCc1ccncc1)N1CCN(c2cc(Cl)ccn2)CC1 | 4.2 µM | 4 µL/min/mg | – |
| O=C(COCc1ccncc1)N1CCC(c2ccc(F)cc2Cl)CC1 | 0.37 µM | 56 µL/min/mg | – |
| O=C(COCc1ccncc1)N1CCC(c2ccc(Cl)cc2Cl)CC1 | 0.39 µM | 96 µL/min/mg | – |
| CC1(c2ccc(Cl)cc2)CCN(C(=O)COCc2ccncc2)CC1 | 2.1 µM | – | – |
| O=C(COCc1ccncc1)N1CCC(F)(c2ccc(F)cc2Cl)CC1 | 6.6 µM | – | – |
| Fc1ccc(C2CCN(C(=S)COCc3ccncc3)CC2)c(Cl)c1 | > 10.6 µM | – | – |
| Clc1ccc(N2CCN(CCOCc3ccccc3)CC2)c(Cl)c1 | > 25 µM | – | – |
| O=C(CCCc1ccncc1)N1CCN(c2ccc(Cl)cc2Cl)CC1 | 5.3 µM | – | – |
| O=C(CNCc1ccncc1)N1CCN(c2ccc(Cl)cc2Cl)CC1 | 8.5 µM | – | – |
| O=C(CSCc1ccccc1)N1CCN(c2ccc(Cl)cc2Cl)CC1 | 7.1 µM | – | – |
| O=C(CSc1ccccc1)N1CCN(c2ccc(Cl)cc2Cl)CC1 | > 25 µM | – | – |
| C[C@@H](OCc1ccncc1)C(=O)N1CCC(c2ccc(Cl)cc2F)CC1 | > 25 µM | – | – |
| O=C(COCc1cccnc1)N1CCN(c2ccc(Cl)cc2Cl)CC1 | 1.09 µM | 210 µL/min/mg | – |
| O=C(COCc1cnccn1)N1CCN(c2ccc(Cl)cc2Cl)CC1 | 5.2 µM | 4 µL/min/mg | – |
| O=C(COCc1cncs1)N1CCN(c2ccc(Cl)cc2Cl)CC1 | 1.28 µM | 73 µL/min/mg | – |
| O=C(COCc1nccs1)N1CCN(c2ccc(Cl)cc2Cl)CC1 | > 10.3 µM | 80 µL/min/mg | – |
| O=C(COCc1ccccc1)N1CCN(c2ccccc2Cl)CC1 | 1.1 µM | 540 µL/min/mg | – |
| O=C(COCc1ccccc1)N1CCN(c2ccc(F)cc2F)CC1 | 0.3 µM | 580 µL/min/mg | – |
| O=C(COCc1ccccc1)N1CCN(c2ccc(F)cc2Cl)CC1 | 0.27 µM | 530 µL/min/mg | – |
| O=C(COCc1ccccc1)N1CCN(c2ccncc2)CC1 | > 25 µM | – | – |

Further lines, with some results ahead:

| EC50 [1] | microsomal CLint [2] | SMILES | also measured |
| --- | --- | --- | --- |
| 0.55 µM | 29 µL/min/mg | O=C(COCc1ccncc1)N1CCN(c2ccc(F)cc2Cl)CC1 | Kp [3]: 4.6; Ki [4]: 2.37 µM; bioavailability [5]: 37%; Vd [6]: 3.2 L/kg; Vd [7]: 4.8 L/kg; bioavailability [8]: 41%; clearance [9]: 55 mL/min/kg; half-life [10]: 7.3 h; half-life [11]: 2.9 h; clearance [12]: 38.5 mL/min/kg |
| 0.18 µM | 76 µL/min/mg | O=C(COCc1ccncc1)N1CCN(c2ccc(Cl)cc2Cl)CC1 | – |
| 0.68 µM | 41 µL/min/mg | O=C(COCc1ccncc1)N1CCC(c2ccc(Cl)cc2)CC1 | – |
| 0.8 µM | 45 µL/min/mg | O=C(COCc1ccncc1)N1CCC(F)(c2ccc(Cl)cc2)CC1 | – |
| > 25 µM | – | CN(CC(=O)N1CCN(c2ccc(Cl)cc2Cl)CC1)Cc1ccncc1 | – |
| 0.31 µM | 94 µL/min/mg | O=C(COCc1ccccn1)N1CCN(c2ccc(Cl)cc2Cl)CC1 | – |
| 2.8 µM | 17 µL/min/mg | O=C(COCc1ccncn1)N1CCN(c2ccc(Cl)cc2Cl)CC1 | – |
| 18 µM | 16 µL/min/mg | O=C(COCc1ncccn1)N1CCN(c2ccc(Cl)cc2Cl)CC1 | – |
| 0.29 µM | 62 µL/min/mg | O=C(COCc1cscn1)N1CCN(c2ccc(Cl)cc2Cl)CC1 | – |
| 7.1 µM | – | O=C(COCc1ccccc1)N1CCN(c2ccccc2)CC1 | – |
| 0.31 µM | 360 µL/min/mg | O=C(COCc1cccs1)N1CCN(c2ccc(Cl)cc2Cl)CC1 | – |
| 0.21 µM | 110 µL/min/mg | N#Cc1ccc(COCC(=O)N2CCN(c3ccc(Cl)cc3Cl)CC2)s1 | – |
| 6.7 µM | 310 µL/min/mg | O=C(COCc1ccccc1)N1CCN(c2cccc(Cl)c2)CC1 | – |
| 0.35 µM | 290 µL/min/mg | O=C(COCc1ccccc1)N1CCN(c2ccc(Cl)cc2)CC1 | – |
| 1.1 µM | 110 µL/min/mg | O=C(COCc1ccccc1)N1CCN(c2ccc(F)cc2)CC1 | – |
| 1.4 µM | 450 µL/min/mg | O=C(COCc1ccccc1)N1CCN(c2ccc(Cl)cc2Cl)CC1 | – |
| 0.57 µM | 130 µL/min/mg | O=C(COCc1ccccc1)N1CCN(c2cc(Cl)ccn2)CC1 | – |
